The results in this text go back to PubChem BioAssay AID588734 (Vanderbilt Specialized Chemistry Center, 2011).

The source made the active and inactive calls.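 Rule for the calls: active = compound moving the glutamate curve by at least twofold either way, or glutamate peak under 75% or over 125%; inactive = the rest.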

In the assay the target is Metabotropic glutamate receptor 4 (Rattus norvegicus) (UniProt P31423). The assay can be described thus: rat mGlu4 allosteric modulation, glutamate curve shift, profiling panel, selectivity assay for mGlu5 PAM project, thallium flux, HEK/GIRK cells (AID 588734). The settings on record: glutamate CRC shift, at 10 µM; Emax: measured here: glutamate max response with compound. An outline of the steps: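 Material: HEK/GIRK cells stably expressing rat mGlu4 receptor | Reagent: Glutamate concentration-response curve as agonist stimulus | Dosing: Single test compound dose, 10 µM final | Schedule: Dye loading for 45 min at 37 °C | Signal: Thallium influx measured as slope of dye fluorescence | Control set: Compound-free glutamate curve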
Chain of Metabotropic glutamate receptor 4 (Rattus norvegicus) (P31423 whole entry, looked up): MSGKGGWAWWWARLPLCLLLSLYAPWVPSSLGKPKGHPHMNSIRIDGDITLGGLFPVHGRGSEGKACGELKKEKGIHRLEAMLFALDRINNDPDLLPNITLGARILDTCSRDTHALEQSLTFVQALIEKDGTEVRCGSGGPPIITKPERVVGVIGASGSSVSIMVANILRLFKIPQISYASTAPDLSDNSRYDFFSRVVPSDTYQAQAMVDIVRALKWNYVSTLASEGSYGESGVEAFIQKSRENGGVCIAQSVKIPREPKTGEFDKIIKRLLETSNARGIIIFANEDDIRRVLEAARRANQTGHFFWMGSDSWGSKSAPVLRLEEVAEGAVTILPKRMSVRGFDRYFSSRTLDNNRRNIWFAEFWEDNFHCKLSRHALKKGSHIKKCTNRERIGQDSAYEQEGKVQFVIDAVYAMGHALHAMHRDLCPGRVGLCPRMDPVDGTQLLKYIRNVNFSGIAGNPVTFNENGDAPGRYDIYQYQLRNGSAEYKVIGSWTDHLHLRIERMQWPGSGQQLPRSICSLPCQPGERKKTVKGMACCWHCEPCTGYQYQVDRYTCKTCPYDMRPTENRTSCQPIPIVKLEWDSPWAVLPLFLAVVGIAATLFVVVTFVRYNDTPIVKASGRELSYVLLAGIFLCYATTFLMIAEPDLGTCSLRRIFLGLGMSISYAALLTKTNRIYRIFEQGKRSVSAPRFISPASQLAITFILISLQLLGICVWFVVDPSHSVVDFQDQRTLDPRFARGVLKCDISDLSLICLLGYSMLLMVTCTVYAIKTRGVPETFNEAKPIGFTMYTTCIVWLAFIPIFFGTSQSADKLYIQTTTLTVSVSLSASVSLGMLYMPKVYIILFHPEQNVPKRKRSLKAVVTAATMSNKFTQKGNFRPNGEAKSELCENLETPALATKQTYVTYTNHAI

Usually Emax stands for the maximal effect, on the per cent scale that the assay sets. Take `CC1(NC(=O)c2ccc(C#Cc3cccc(F)c3)cn2)COC1`: the maximal response (Emax) was 93% and the fold shift is 1 (inactive).
Regarding `C[C@@H](NC(=O)c1ccc(C#Cc2cccc(F)c2)cn1)C(C)(C)O`, the maximal effect (Emax) amounted to 90% and the fold shift is 0.88 (inactive).
